We go through two molecules from ChEMBL document CHEMBL4033800, “Further Developments of the Phenyl-Pyrrolyl Pentane Series of Nonsteroidal Vitamin D Receptor Modulators as Anticancer Agents” (J Med Chem, 2018).

Data set [1] concerns MCF7. The data set is described as follows: Induction of apoptosis in human MCF7 cells assessed as upregulation of Bax mRNA levels at 1 uM after 24 hrs by RT-qPCR analysis. It counts as functional, cell-based. In general terms: In qPCR the cycle at which signal appears reflects the starting amount.
Data set [2] in a line: AUC in Sprague-Dawley rat at 5 mg/kg, iv measured up to 48 hrs post administration by HPLC analysis. It counts as ADME, organism-based. On the set-up: dose 5 mg/kg, time < 48 hr, route intravenous. The conditions noted are these: in vivo. In short, it runs like this: (§1)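 Male Sprague-Dawley rats (180−220 g), 4 per group, dosed at 5 mg/kg i.v., 20 mg/kg i.p. or 20 mg/kg p.o. Parameters given as mean ± SD (n = 4).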

For data set [3], the system named is Mus musculus. Nature of the data set: Toxicity in BALB/c nude mouse xenografted with human MCF7 cells assessed as change in body weight at 10 mg/kg, ip administered every other day relative to control. It counts as organism-based. Particulars: in vivo. A digest of the protocol:
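MCF7 cells transplanted orthotopically into the breast of athymic nude mice. Dosing at 10 mg/kg i.p. in vehicle of polyoxyethylated castor oil/ethanol/saline 1:1:18, with vehicle and saline control groups. Body weight, tumor volume and serum calcium followed.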
(A xenograft is tissue or cells of one species grown in another, often human tumour cells in immunodeficient mice.)

Data set [4] has as its system MCF7. Nature of the data set: Induction of cell cycle arrest in human MCF7 cells assessed as upregulation of p21 mRNA levels at 1 uM after 24 hrs by RT-qPCR analysis. It counts as functional, cell-based. In short, it runs like this:
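p21 and p27 mRNA levels were measured by real-time quantitative PCR in MCF7 cells treated at 1 µM for 24 h.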

A further data set concerns HepG2. The data set is described as follows: Antiproliferative activity against human HepG2 cells after 48 hrs by MTT assay. The data set is classed as functional, cell-based. Particulars: HepG2, 48 h. (In general: Tetrazolium dyes change colour on reduction, which living cells bring about.)
Data set [5] concerns Mus musculus. Nature of the data set: Hypercalcemic effect in ICR mouse at 0.5 to 5 mg/kg/day, ip administered for 7 days measured on day 8 post-dose by MTB-based assay relative to control. It counts as ADME, organism-based. Particulars: in vivo, 168 h. In short, it runs like this:
(§2)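 Mice were dosed i.p. over a 7-day period and serum calcium was then measured. Each dose level was compared with a vehicle-treated control group (saline cited as the comparator). Data are mean ± SEM, n = 6 per group. Significance versus vehicle was reported at p < 0.05, 0.01 and 0.001.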

Another data set deals with PC-3. The data set is described as follows: Antiproliferative activity against human PC3 cells after 48 hrs by MTT assay. The data set is classed as functional, cell-based. The conditions noted are these: PC-3, 48 h.
A short description of data set [6]: MRT in Sprague-Dawley rat at 20 mg/kg, po by HPLC analysis. It counts as ADME, organism-based. The conditions noted are these: in vivo. In short, it runs like this:
as §1

The nature of data set [7]: Drug metabolism in human MCF7 cells at 1 uM after 24 hrs by HPLC analysis. It counts as ADME, cell-based. Particulars: read-out: Drug metabolism. A digest of the protocol: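 MCF7 cells were incubated 24 h with 1 µM compound, alongside a medium-only incubation without cells. Mixtures were extracted with chloroform/methanol (3:1, v/v) and quantified by HPLC. Mean ± SEM, n = 3.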

Data set [8] has as its system MCF7. Nature of the data set: Induction of apoptosis in human MCF7 cells assessed as necrotic cells at 1 uM after 24 hrs by Annexin V-FITC/propidium iodide-staining based flow cytometry (reference value: 0.031%). It counts as functional.
In data set [9] the test system is MCF7. Nature of the data set: Induction of cell cycle arrest in human MCF7 cells assessed as accumulation at G2/M phase at 1 uM after 24 hrs by propidium iodide-staining based flow cytometry (reference value: 12.41%). The data set is classed as functional.
Data set [10] is described as follows: Half life in Sprague-Dawley rat at 20 mg/kg, po by HPLC analysis. The conditions noted are these: in vivo. It counts as ADME, organism-based. A digest of the protocol:
as §1

Data set [11] in a line: MRT in Sprague-Dawley rat at 20 mg/kg, ip by HPLC analysis. The conditions noted are these: in vivo. The data set is classed as ADME, organism-based. In short, it runs like this: as §1
For data set [12], the system named is MCF7. Nature of the data set: Induction of apoptosis in human MCF7 cells xenografted in BALB/c nude mouse at 10 mg/kg, ip administered every other day by TUNEL assay. The data set is classed as functional, organism-based. A digest of the protocol: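 Apoptosis in MCF7 orthotopic tumor sections from nude mice given 10 mg/kg i.p. was scored by TUNEL staining.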

In data set [13] the test system is Mus musculus. The data set is described as follows: Hypercalcemic effect in ICR mouse at 30 mg/kg/day, ip administered for 7 days measured on day 8 post-dose by MTB-based assay relative to control. The data set is classed as ADME, organism-based. Particulars: in vivo, 168 h. A digest of the protocol: as §2

pIC50: −log10 of the molar value. Calls of active or inactive are those of the source. The rule behind the calls is not given here.

Consider `CCn1c(C(=O)NCCCN2CCOCC2)ccc1C(CC)(CC)c1ccc(OCCC(O)(CC)CC)c(C)c1`, for which the outcome in the data set on MCF7 [1], in the data set on MCF7 [4] and in the data set with MCF7 [12] was Active. In addition, the area under the curve (AUC) at 48 h in data set [2] came out at 10400 ng·h/mL. The Activity entry with Mus musculus [3] was “Non-Toxic”; in the data set on Mus musculus [5] it was “Non-Toxic”; in the data set on MCF7 [8] it was 0.2%; with MCF7 [9], 6.96%; in the data set with Mus musculus [13], “Toxic”. In addition, the negative logarithm of the IC50 (pIC50) in the data set on HepG2 is 5.75; in the data set on PC-3, 5.80. Besides, the MRT in [6] came to 15.9 h; in [11] it was 17.6 h. Further, in [7], the metabolised at 24 h, 1 µM was found to be 6%. In data set [10], this molecule gave a half-life of 11.3 h.
Turning to `CCN(CC)CCCNC(=O)c1ccc(C(CC)(CC)c2ccc(OCCC(O)(CC)CC)c(C)c2)n1CC`, the result in the data set on MCF7 [1], with MCF7 [4] and in the data set on MCF7 [12] was Active. The molecule also displayed an AUC at 48 h in [2] of 25200 ng·h/mL. For the same molecule, the Activity entry was “Non-Toxic” with Mus musculus [3], “Non-Toxic” in the data set on Mus musculus [5], 0.23% in the data set with MCF7 [8] and 4.72% with MCF7 [9]. In addition, the pIC50 in the data set with HepG2 was 6.82; in the data set on PC-3, 7.40. For the same molecule, the MRT in data set [6] was found to be 11 h; in [11] it was 9.3 h. In [10], this molecule showed a half-life of 6.82 h.

A word on the AUC: it is concentration integrated over time. Usually pIC50 stands for the IC50 on a negative log10 scale, so that one unit is a factor of ten. High values mean a small IC50, low ones a large IC50. In general, MRT refers to a mean duration of stay, worked out from the concentration-time curve. By half-life is commonly meant the time in which the quantity being followed falls by half. Lower therefore signals fast loss.
